In brackets after ≈: the same amount, converted by molar mass. Activity calls are given as the source filed them. The rule behind the calls is not given here. Some results are limits rather than exact numbers.

The test system of test [1] is Staphylococcus aureus. Briefly: Antibacterial activity against Staphylococcus aureus assessed as growth inhibition at 16 ug/ml after 24 hrs. Type of test: functional, organism-based. In outline: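 S. aureus grown in Mueller Hinton Broth to early exponential phase, then exposed to compound (16 μg/mL; DMSO stocks 10 mg/mL) or DMSO in duplicate, 37 °C for 24 h. OD600 read; percent normalized OD600 = (X − media blank)/(DMSO control − media blank) × 100.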

The next test deals with Listeria monocytogenes. Briefly: Bacteriostatic activity against Listeria monocytogenes ATCC 19115 after 20 hrs by broth microdilution method. Type of test: functional. The settings on record: ATCC 19115, 20 h. The gist of the method:
(§1)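 MIC by broth microdilution across 128 to 1 μg/mL in 96-well plates, 37 °C for at least 20 h. MIC is the lowest concentration with no visible growth.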
On the technique in general: In broth dilution the organism is exposed to a series of concentrations in liquid medium.

Test [2] deals with Staphylococcus aureus. The test can be described thus: Bacteriostatic activity against methicillin-resistant Staphylococcus aureus ATCC 33592 after 20 hrs by broth microdilution method. The format is functional. To be noted: ATCC 33592, 20 h. In outline: (§2)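 Broth microdilution MIC over 128 to 1 μg/mL, run alongside methicillin, linezolid and vancomycin. MIC taken as the lowest concentration with no visible growth.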

For test [3], the system named is Staphylococcus aureus. The test can be described thus: Bacteriostatic activity against Staphylococcus aureus ATCC 25923 after 20 hrs by broth microdilution method. The format is functional. The settings on record: ATCC 25923, 20 h. The gist of the method: as §2
Test [4] relates to Enterococcus faecalis. Briefly: Bacteriostatic activity against vancomycin-resistant Enterococcus faecalis ATCC 51575 after 20 hrs by broth microdilution method. Type of test: functional. The settings on record: ATCC 51575, 20 h. In outline:
as §2

Test [5] has as its system Enterococcus faecalis. Briefly: Bacteriostatic activity against Enterococcus faecalis ATCC 29212 after 20 hrs by broth microdilution method. Type of test: functional. The settings on record: ATCC 29212, 20 h. The gist of the method:
as §2

For test [6], the system named is Escherichia coli. The test can be described thus: Bacteriostatic activity against Escherichia coli BW25113 after 20 hrs by broth microdilution method. To be noted: BW25113, 20 h. The format is functional. In outline:
as §1

The subject of test [7] is Escherichia coli. Briefly: Bacteriostatic activity against AcrAB-tolC deficient Escherichia coli JW5503-1 after 20 hrs by broth microdilution method. To be noted: JW5503-1, 20 h. The format is functional. In outline: as §1
The subject of the next test is Pseudomonas aeruginosa. Briefly: Bacteriostatic activity against Pseudomonas aeruginosa ATCC 15442 after 20 hrs by broth microdilution method. Type of test: functional. In outline:
as §1

A further test relates to Klebsiella pneumoniae. Briefly: Bacteriostatic activity against Klebsiella pneumoniae BAA 1706 after 20 hrs by broth microdilution method. Type of test: functional. In outline:
as §1

A further test relates to Acinetobacter baumannii. The test can be described thus: Bacteriostatic activity against Acinetobacter baumannii ATCC 19606 after 20 hrs by broth microdilution method. The format is functional. The settings on record: ATCC 19606 = CIP 70.34 = JCM 6841. In outline: as §1

By MIC is commonly meant the lowest concentration found to suppress growth. As for `CC1CCCCN1S(=O)(=O)c1ccc(C(=O)Nc2nnc(-c3cccs3)o2)cc1` (stereo not given), in the test with Staphylococcus aureus [1], the “growth inhibition (GI)” value was “Active”. Moreover, the MIC with Listeria monocytogenes came to 16 µg/mL (≈ 37 µM); in the test on Staphylococcus aureus [2], 8 µg/mL (≈ 18.5 µM); against Staphylococcus aureus [3], 8 µg/mL (≈ 18.5 µM); against Enterococcus faecalis [4], 16 µg/mL (≈ 37 µM); with Enterococcus faecalis [5], 16 µg/mL (≈ 37 µM).

For the compound `CN(C)S(=O)(=O)c1ccc(C(=O)Nc2nnc(-c3ccc(F)cc3)o2)cc1`, the “growth inhibition (GI)” value with Staphylococcus aureus [1] was “Active”. For the same compound, the MIC in the test on Listeria monocytogenes stood at 32 µg/mL (≈ 82 µM); against Staphylococcus aureus [2], 16 µg/mL (≈ 41 µM); in the test on Staphylococcus aureus [3] it was 16 µg/mL (≈ 41 µM); against Enterococcus faecalis [4], 32 µg/mL (≈ 82 µM); in the test with Enterococcus faecalis [5], 32 µg/mL (≈ 82 µM).

In the case of `C#CCNS(=O)(=O)c1ccc(C(=O)Nc2nnc(-c3ccc(Cl)cc3)o2)cc1`, the “growth inhibition (GI)” value in the test with Staphylococcus aureus [1] was “Active”. In addition, the MIC against Listeria monocytogenes amounted to 64 µg/mL (≈ 154 µM); in the test with Staphylococcus aureus [2], 32 µg/mL (≈ 76.8 µM); in the test with Staphylococcus aureus [3] it was 64 µg/mL (≈ 154 µM); in the test on Enterococcus faecalis [4], 64 µg/mL (≈ 154 µM); against Enterococcus faecalis [5] it was 64 µg/mL (≈ 154 µM).

With `O=C(Nc1nnc(-c2ccc(Cl)cc2)o1)c1ccc(S(=O)(=O)N2CCCC2)cc1`, the “growth inhibition (GI)” value in the test with Staphylococcus aureus [1] is “Active”. The minimal inhibitory concentration (MIC) with Listeria monocytogenes came out at 16 µg/mL (≈ 37 µM); against Staphylococcus aureus [2] it was 8 µg/mL (≈ 18.5 µM); against Staphylococcus aureus [3], 16 µg/mL (≈ 37 µM); with Enterococcus faecalis [4], 16 µg/mL (≈ 37 µM); against Enterococcus faecalis [5] it was 16 µg/mL (≈ 37 µM).

For `COc1cccc(-c2nnc(NC(=O)c3ccc(S(=O)(=O)N(C)CC4CCCO4)cc3)o2)c1` (stereo not given), in the test on Staphylococcus aureus [1], the “growth inhibition (GI)” value was “Active”. Further, the MIC against Listeria monocytogenes, against Staphylococcus aureus [2], against Staphylococcus aureus [3], in the test on Enterococcus faecalis [4] and against Enterococcus faecalis [5] was 32 µg/mL (≈ 67.7 µM) each time.

For the compound `CN(C)S(=O)(=O)c1ccc(C(=O)Nc2nnc(-c3ccc(Cl)cc3)o2)cc1`, in the test with Staphylococcus aureus [1], the “growth inhibition (GI)” value is “Active”. The MIC against Listeria monocytogenes was determined as 64 µg/mL (≈ 157 µM); with Staphylococcus aureus [2], 32 µg/mL (≈ 78.7 µM); against Staphylococcus aureus [3] it was 64 µg/mL (≈ 157 µM); in the test with Enterococcus faecalis [4], 64 µg/mL (≈ 157 µM); in the test with Enterococcus faecalis [5], 64 µg/mL (≈ 157 µM).

Consider `O=C(Nc1nnc(-c2cccs2)o1)c1ccc(S(=O)(=O)N2CCCCC2)cc1`, for which the “growth inhibition (GI)” value with Staphylococcus aureus [1] is “Active”. Besides, the minimal inhibitory concentration (MIC) in the test on Listeria monocytogenes amounted to 32 µg/mL (≈ 76.5 µM); against Staphylococcus aureus [2], 32 µg/mL (≈ 76.5 µM); against Staphylococcus aureus [3], 32 µg/mL (≈ 76.5 µM); against Enterococcus faecalis [4], 64 µg/mL (≈ 153 µM); in the test on Enterococcus faecalis [5], 16 µg/mL (≈ 38.2 µM).

On to `O=C(Nc1nnc(-c2ccc(Cl)cc2)o1)c1ccc(S(=O)(=O)NC2CC2)cc1`, for which the “growth inhibition (GI)” value in the test on Staphylococcus aureus [1] is “Active”. Also, the MIC was 16 µg/mL (≈ 38.2 µM) against Listeria monocytogenes; 16 µg/mL (≈ 38.2 µM) against Staphylococcus aureus [2]; 16 µg/mL (≈ 38.2 µM) in the test on Staphylococcus aureus [3]; 16 µg/mL (≈ 38.2 µM) against Enterococcus faecalis [4]; 32 µg/mL (≈ 76.4 µM) in the test on Enterococcus faecalis [5].

For the compound `CCN(CC)S(=O)(=O)c1ccc(C(=O)Nc2nnc(-c3ccc(Cl)cc3)o2)cc1`, in the test on Staphylococcus aureus [1], the “growth inhibition (GI)” value was “Active”. Further, the MIC in the test on Listeria monocytogenes came to 16 µg/mL (≈ 36.8 µM); against Staphylococcus aureus [2] it was 16 µg/mL (≈ 36.8 µM); in the test on Staphylococcus aureus [3], 16 µg/mL (≈ 36.8 µM); in the test with Enterococcus faecalis [4], 16 µg/mL (≈ 36.8 µM); in the test on Enterococcus faecalis [5], 32 µg/mL (≈ 73.6 µM).

On to `CCOC(=O)c1nnc(NC(=O)c2ccc(S(=O)(=O)N3C[C@H](C)C[C@H](C)C3)cc2)o1`, for which the “growth inhibition (GI)” value in the test with Staphylococcus aureus [1] was “inactive”.

As for `CN(CC1CCCO1)S(=O)(=O)c1ccc(C(=O)Nc2nnc(-c3ccccc3)o2)cc1` (stereo not given), the “growth inhibition (GI)” value in the test on Staphylococcus aureus [1] was “Active”.

Turning to `C[C@@H]1CN(S(=O)(=O)c2ccc(C(=O)Nc3nnc(-c4cccs4)o3)cc2)C[C@H](C)O1`, the “growth inhibition (GI)” value with Staphylococcus aureus [1] is “inactive”.

`C[C@@H]1C[C@H](C)CN(S(=O)(=O)c2ccc(-c3nnc(-c4cccs4)o3)cc2)C1`: the “growth inhibition (GI)” value in the test with Staphylococcus aureus [1] was “inactive”.

Turning to `C[C@@H]1C[C@H](C)CN(S(=O)(=O)c2ccc(C(=O)Nc3nnc(-c4cccs4)[nH]3)cc2)C1`, the “growth inhibition (GI)” value in the test on Staphylococcus aureus [1] was “inactive”.

For the compound `C[C@@H]1C[C@H](C)CN(S(=O)(=O)c2ccc(C(=O)Nc3nnc(C4CCCO4)o3)cc2)C1` (stereo not given in full), the “growth inhibition (GI)” value with Staphylococcus aureus [1] was “inactive”.

For `O=C(Nc1nnc(-c2ccco2)o1)c1ccc(S(=O)(=O)N2CCOCC2)cc1`, the “growth inhibition (GI)” value in the test on Staphylococcus aureus [1] was “inactive”.

In the case of `O=C(Nc1nnc(-c2cccs2)o1)c1ccccc1`, the “growth inhibition (GI)” value in the test with Staphylococcus aureus [1] is “inactive”.

As to `C[C@@H]1C[C@H](C)CN(S(=O)(=O)c2ccc(C(=O)Nc3nnc(-c4ccc(Br)cc4)o3)cc2)C1` (mixture of isomers), the “growth inhibition (GI)” value in the test with Staphylococcus aureus [1] is “Active”. In addition, the MIC against Listeria monocytogenes was 4 µg/mL; in the test with Staphylococcus aureus [2], 4 µg/mL; against Staphylococcus aureus [3] it was 2 µg/mL; against Enterococcus faecalis [4], 4 µg/mL; against Enterococcus faecalis [5], 4 µg/mL.

Take `C[C@@H]1C[C@H](C)CN(S(=O)(=O)c2ccc(C(=O)Nc3nnc(-c4ccc([N+](=O)[O-])cc4)o3)cc2)C1` (mixture of isomers): the “growth inhibition (GI)” value with Staphylococcus aureus [1] is “Active”. Besides, the MIC in the test with Listeria monocytogenes worked out at 32 µg/mL; in the test with Staphylococcus aureus [2], 16 µg/mL; with Staphylococcus aureus [3] it was 32 µg/mL; with Enterococcus faecalis [4], 32 µg/mL; against Enterococcus faecalis [5], 64 µg/mL.

In the case of `C[C@@H]1C[C@H](C)CN(S(=O)(=O)c2ccc(C(=O)Nc3nnc(-c4ccc(F)cc4)o3)cc2)C1` (mixture of isomers), in the test on Staphylococcus aureus [1], the “growth inhibition (GI)” value was “Active”. Also, the MIC with Listeria monocytogenes, against Staphylococcus aureus [2], against Staphylococcus aureus [3], against Enterococcus faecalis [4] and against Enterococcus faecalis [5] was 4 µg/mL throughout.

With `C[C@@H]1C[C@H](C)CN(S(=O)(=O)c2ccc(C(=O)Nc3nnc(-c4cccc(C#N)c4)o3)cc2)C1` (mixture of isomers), the “growth inhibition (GI)” value in the test on Staphylococcus aureus [1] was “Active”. Besides, the minimum inhibitory concentration (MIC) was 8 µg/mL with Listeria monocytogenes; 8 µg/mL against Staphylococcus aureus [2]; 16 µg/mL against Staphylococcus aureus [3]; 16 µg/mL with Enterococcus faecalis [4]; 32 µg/mL in the test with Enterococcus faecalis [5].

Regarding `C[C@@H]1C[C@H](C)CN(S(=O)(=O)c2ccc(C(=O)Nc3nnc(-c4ccc(Cl)cc4)o3)cc2)C1` (mixture of isomers), the “growth inhibition (GI)” value in the test on Staphylococcus aureus [1] was “Active”. Also, the MIC with Listeria monocytogenes was 2 µg/mL; with Staphylococcus aureus [2], 1 µg/mL; with Staphylococcus aureus [3], 2 µg/mL; with Enterococcus faecalis [4] it was 2 µg/mL; against Enterococcus faecalis [5] it was 4 µg/mL.

Consider `COc1ccc(-c2nnc(NC(=O)c3ccc(S(=O)(=O)N4C[C@H](C)C[C@H](C)C4)cc3)o2)cc1` (mixture of isomers), for which the “growth inhibition (GI)” value in the test with Staphylococcus aureus [1] was “Active”. Further, the MIC against Listeria monocytogenes, against Staphylococcus aureus [2], with Staphylococcus aureus [3], with Enterococcus faecalis [4] and in the test on Enterococcus faecalis [5] was 4 µg/mL in each case.

Consider `CC[C@H]1OC(=O)[C@H](C)[C@@H](O[C@H]2C[C@@](C)(OC)[C@@H](O)[C@H](C)O2)[C@H](C)[C@@H](O[C@@H]2O[C@H](C)C[C@H](N(C)C)[C@H]2O)[C@](C)(O)C[C@@H](C)C(=O)[C@H](C)[C@@H](O)[C@]1(C)O` [ERYTHROMYCIN], for which the MIC is 32 µg/mL (≈ 43.6 µM) with Escherichia coli [6] and ≤ 1 µg/mL against Escherichia coli [7].

For the compound `COc1cccc(OC)c1C(=O)N[C@@H]1C(=O)N2[C@@H]1SC(C)(C)[C@@H]2C(=O)O` [METHICILLIN], the MIC was > 128 µg/mL against Staphylococcus aureus [2] and 2 µg/mL (≈ 5.26 µM) against Staphylococcus aureus [3].

Take COLISTIN: the MIC in the test on Pseudomonas aeruginosa, in the test on Klebsiella pneumoniae and with Acinetobacter baumannii was < 1 µg/mL each time.

The values are drawn from ChEMBL document CHEMBL4152323, “N-(1,3,4-oxadiazol-2-yl)benzamide analogs, bacteriostatic agents against methicillin- and vancomycin-resistant bacteria” (Eur J Med Chem, 2018).
